Measured values: PubChem BioAssay AID652236 (Johns Hopkins Ion Channel Center, 2013)
Hit rate of the full screen: of about 2,300 compounds, fewer than 10 were called active.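 The calls were made as follows: active = duplicate-mean ratio percent above the mean of iodide-only control wells, which defines zero, plus 5 of their SD; inactive = the rest.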 Not all results are given here.

Target: Chloride channel protein 1 (Rattus norvegicus) (UniProt P35524)
Test: blockers of rat ClC-1 channel – cell-based, voltage-dependent ClC-1, selectivity assay for TMEM16A inhibitor project (AID 652236);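 also: higher percent means stronger block of ClC-1 iodide influx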
Conditions: CHO ClC-1-YFP, iodide influx fluorescence quench; at 10 µM; iodide control reads 0, buffer control 100
In short: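 System: ClC-1 CHO cells with mutant YFP H148Q/I152L; Probe or stimulus: iodide trigger solution, 138 mM as 4x stock; Times: compound 20 min, RT; Signal: YFP fluorescence quench kinetics; Measure: percent ratio versus buffer and iodide controls; Control set: buffer, iodide.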

Sequence of Chloride channel protein 1 (Rattus norvegicus) (P35524 whole entry, looked up): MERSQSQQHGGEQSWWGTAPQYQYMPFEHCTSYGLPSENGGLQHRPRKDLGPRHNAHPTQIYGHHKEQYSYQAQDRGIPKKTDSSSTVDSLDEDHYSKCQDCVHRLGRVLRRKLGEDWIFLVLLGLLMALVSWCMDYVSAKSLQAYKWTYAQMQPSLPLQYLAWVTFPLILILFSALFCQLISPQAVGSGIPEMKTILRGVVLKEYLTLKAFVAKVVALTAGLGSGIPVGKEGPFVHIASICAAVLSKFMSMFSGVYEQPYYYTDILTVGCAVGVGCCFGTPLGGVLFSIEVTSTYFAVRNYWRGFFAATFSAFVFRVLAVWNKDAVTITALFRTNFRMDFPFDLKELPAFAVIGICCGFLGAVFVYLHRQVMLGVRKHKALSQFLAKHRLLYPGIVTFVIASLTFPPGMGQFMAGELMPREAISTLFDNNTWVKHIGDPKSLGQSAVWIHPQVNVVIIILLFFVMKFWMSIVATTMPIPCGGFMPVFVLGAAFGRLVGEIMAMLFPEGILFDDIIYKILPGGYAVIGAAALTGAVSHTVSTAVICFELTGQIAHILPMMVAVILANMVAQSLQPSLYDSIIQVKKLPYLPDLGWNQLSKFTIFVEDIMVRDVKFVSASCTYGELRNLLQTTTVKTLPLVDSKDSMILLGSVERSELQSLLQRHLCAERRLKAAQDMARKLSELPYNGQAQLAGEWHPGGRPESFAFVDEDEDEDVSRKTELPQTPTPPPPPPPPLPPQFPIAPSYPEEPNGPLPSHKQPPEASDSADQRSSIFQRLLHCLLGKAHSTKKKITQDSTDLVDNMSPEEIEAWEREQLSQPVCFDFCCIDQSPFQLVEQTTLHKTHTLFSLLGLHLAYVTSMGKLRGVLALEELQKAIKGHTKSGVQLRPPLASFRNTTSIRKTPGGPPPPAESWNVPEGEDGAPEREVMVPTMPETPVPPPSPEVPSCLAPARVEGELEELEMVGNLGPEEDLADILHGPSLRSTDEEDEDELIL

Ratio percent, inactive:
S=C(NCC1CCCO1)N1CCN(c2ccc(Cl)c(Cl)c2)CC1 (configuration not stated) -16.5%
COc1ccc(Cl)cc1NC(=O)CCS(=O)(=O)c1cc2c(cc1C)NC(=O)CO2 -11%
CCc1cc2c(N3CCN(c4nnc(CC)s4)CC3)ncnc2s1 -5%
Cc1cccc(-n2c(SCC(N)=O)nc3c(c2=O)C2(CCCCC2)Cc2ccccc2-3)c1 -9.5%
Cc1ccc(-c2csc(-c3c[nH]c4ccccc34)n2)cc1 -9.5%
CCCCCc1ccc(-c2ccc(C(=O)O)cc2)nc1 -6%
Cn1c(=O)n(C)c2cc(S(=O)(=O)N3CCCc4ccccc43)ccc21 -7.5%
O=C(Nc1ccccc1)c1ccccc1NC(=O)C(F)(F)F -15%
Cc1ccc(NC(=O)C(C)c2cccc(C(=O)c3ccccc3)c2)cc1 (configuration not stated) -13.5%
CSc1cccc(NC(=S)N(C(C)C)C(C)c2ccccn2)c1 (configuration not stated) -3%
CC(C)(C)C(=O)/C(C#N)=C/c1ccc(O)cc1 -8%
C=C(C)Cn1c(C)cc(C)c(S(=O)(=O)c2ccccc2C)c1=O -6%
CCCOc1ccc(Cc2c(Cl)nc(SC)nc2NC)cc1 -27.5%
CC(NC(=O)c1ccco1)C(=O)Nc1nc(-c2ccccn2)cs1 (configuration not stated) -2.5%
Cc1ccc2c(c1)N(CC(=O)N1CCCc3ccccc31)C(=O)C(C)O2 (configuration not stated) -3%
Cn1c(CCN2CCCCCC2)nc2cc(NC(=O)Nc3ccccc3)ccc21 -1.5%
Cc1cc(C)cc(NS(=O)(=O)c2ccc(Oc3ncc(C(F)(F)F)cc3Cl)cc2)c1 -9.5%
CN(c1cccc(NC(=O)c2ccc(CN3CCc4ccccc4C3)cc2)c1)S(C)(=O)=O -8%
COc1ccc(S(=O)(=O)NCCCCOc2ccc(Cl)cc2)cc1 -32.5%
COc1ccc(NC(=O)C2=CC(c3ccc(OC)c(OC)c3)=NS(=O)(=O)N2C)cc1 -3.5%
Cc1ccccc1-n1nnnc1SCCCC(=O)c1ccc(F)cc1 -11%
COc1ccc(-c2nc(CCNC(=O)c3ccc(Br)o3)cs2)cc1 -12%
O=C(CN1CCN(C(=S)NC2CCCC2)CC1)Nc1ccc(Oc2ccccc2)cc1 -15.5%
CCOC(=O)C1CCN(c2ncnc3c2oc2ccc(Br)cc23)CC1 -36.5%
Cc1cc(C=O)c(C)n1-c1ccc(NC2CCCCC2)c([N+](=O)[O-])c1 -10.5%
O=C(O)c1ccc(NC(=O)C2CCCCC2)cc1 -7%
Cc1nc(CNS(=O)(=O)c2ccc(Oc3ccccc3)cc2)cs1 -6.5%
S=C(NCc1cccs1)Nc1ccc(Cl)cc1 -12.5%
N#CC1=C(SCc2ccccc2)NC(=O)C(C#N)C12CCCC2 (configuration not stated) -12.5%
C=CCSc1nsc(NC(=O)Nc2cccc(C(C)=O)c2)n1 -15.5%
O=C(Nc1nc(-c2ccc3c(c2)OCO3)cs1)c1ccncc1 -13.5%
CCC(=O)Nc1ccc2nc(C)n(Cc3ccccc3Cl)c(=O)c2c1 -2%
O=C(N/N=C/c1cc(Cl)cc([N+](=O)[O-])c1O)C(O)(c1ccccc1)c1ccccc1 -7%
O=S1(=O)CCN(Cc2ccccc2Cl)CC1 -3.5%
O=C(NC(=S)Nc1ccccc1C(=O)O)c1ccc(-c2ccc(Br)cc2)o1 -15%
O=C(COC(=O)CCc1c[nH]c(=O)[nH]1)Nc1ccccc1Cl -14%
c1ccc(-c2nnc(SCc3nc4ccccc4[nH]3)o2)cc1 -14%
O=C1c2ccccc2C(Nc2ccc3c(c2)OCCO3)N1Cc1ccco1 (configuration not stated) -13%
Cc1ccc(NC(=O)CN(C)CC(=O)Nc2cccc(F)c2)cc1[N+](=O)[O-] -20.5%
COC(=O)c1ccc(COC(=O)c2c(C)nn(Cc3ccccc3Cl)c2Cl)o1 -2%
CCn1nccc1C(=O)Nc1ccc(S(=O)(=O)NC23CC4CC(CC(C4)C2)C3)cc1 -8.5%
COc1ccc2[nH]cc(/C=C(/C#N)S(=O)(=O)c3ccccc3)c2c1 -11.5%
CC1=NN(c2cccc(Cl)c2)C(=O)C12CC(C)=C(C)CS2 (configuration not stated) -13.5%
O=C(CSCc1ccc(Cl)cc1)N1CCN(Cc2ccc3c(c2)OCO3)CC1 2.5%
COc1ccc(CCC(=O)c2ccc(OC)cc2)cc1 -4%
Fc1ccc2[nH]c3c(N4CCSCC4)ncnc3c2c1 -36.5%
O=C(CNCCC1=CCCCC1)Nc1ccccc1N1CCCCCC1 -9%
CN(C)c1cc[n+](Cc2ccccc2)cc1 -5%
Cc1ccc(-n2[nH]c(C)c(/C=N/N3C(=O)c4cccc5cccc(c45)C3=O)c2=O)cc1 -16%
Cc1nc(SCC(=O)N2CCc3ccccc3C2)c2c(C)c(C)sc2n1 -16%
O=C(NCCc1ccc2c(c1)OCCO2)c1cc2ccccc2o1 -21%
Cc1ccc(F)cc1NC(=O)Cc1nn(C)c(=O)c2ccccc12 -14%
Cc1ccc(N)cc1-n1c(C)ccc1C -8%
CCOC(=O)C(Sc1ncc(C#N)c(N)n1)C(C)C (configuration not stated) -18%
Fc1ccc(CSc2nnc(-c3cc4c(s3)-c3ccccc3CC4)o2)cc1 -3%
N#Cc1nc(COc2ccc(-c3ccccc3)cc2)oc1NCc1cccnc1 -19%
Cc1nc2c(C(=O)NCc3ccc4c(c3)OCO4)c[nH]n2c(=O)c1Cc1ccccc1F -1.5%
COc1cc(CC(=O)Nc2nc(-c3ccc(F)c(F)c3)cs2)cc(OC)c1OC -7%
CN(Cc1cccnc1)C(=O)c1cc(COc2ccc3ncccc3c2)on1 -24%
Cc1ccc(-c2noc(CSc3nnnn3-c3ccccc3)n2)cc1 -1.5%
S=C(NCc1ccc(Cl)cc1)NC12CC3CC(CC(C3)C1)C2 -20.5%
Cc1[nH]n(-c2cccc(Cl)c2)c(=O)c1-c1ccc(Cl)cc1 -15%
COC(=O)c1ccc(NC(=O)c2ccccc2NS(=O)(=O)c2ccccc2)cc1 -22.5%
Cc1noc(C)c1COC(=O)c1cc2ccccc2cc1O -10.5%
CCOC(=O)N1CC=C2C(C#N)=C(N)C(C#N)(C#N)[C@H](c3cccs3)[C@H]2C1 -6.5%
CCOC(=O)c1cccc(NC(=O)CCn2nnc3ccccc32)c1 -15%
COc1cccc(CNS(=O)(=O)c2ccc3c(c2)CC(C)N3C(=O)C2CCC2)c1 (configuration not stated) -19.5%
O=C(Nc1cccc(S(=O)(=O)Nc2ccc(Cl)cc2)c1)c1ccc2c(c1)OCCO2 -24.5%
Cc1nc2ccccc2cc1OCc1ccc(F)cc1 -17%
CCCC(=O)Nc1ccccc1N1CCN(C(=O)c2ccccc2)CC1 -12.5%
CC1CCN(C(=O)c2ccc(CSc3ccc(Cl)cc3)cc2)CC1 -22.5%
CC(=O)c1c(C)[nH]c(C(=O)COC(=O)c2cccc(S(=O)(=O)N(C)c3ccccc3)c2)c1C -31%
CN1c2ccc(C=O)c3c(C=O)ccc(c23)N(C)C1(C)C -24.5%
COc1ccc(C(=O)NC2CCCc3c2cnn3-c2cccc(C)c2C)c(OC)n1 (configuration not stated) -21.5%
COc1ccc(CNc2nnnn2C)cc1 -10.5%
CCOC(=O)C1=C(CN2CCc3ccccc32)NC(=O)NC1c1cccc([N+](=O)[O-])c1 (configuration not stated) -12%
CSc1nnc2c(n1)OC(c1ccsc1)N(C(C)=O)c1ccccc1-2 (configuration not stated) -3.5%
Cc1nc(C)c(-c2csc(NCCc3ccccc3)n2)s1 -9%
CSc1nsc(NC(=O)Nc2ccccc2)n1 -7.5%
N#Cc1nc(N)nc(N(c2ccccc2)c2ccccc2)n1 -2%
CCCc1cc(=S)n2c([nH]c3ccccc32)c1C#N -9.5%
C=CCn1c(SCC(=O)Nc2nc3ccccc3s2)nnc1-c1ccccc1O -17.5%
CCCCNC(=O)CSc1nc2n[nH]c(C)c2c(=N)n1-c1cccc(Cl)c1C -4.5%
COc1ccc(OCC(=O)NCCc2ccc(S(N)(=O)=O)cc2)cc1 -14%
O=c1cc(C(F)(F)F)[nH]c(=O)n1C1CCCCC1 0%
Cc1ccc(-n2ncc3c(N4CCN(c5ccc(F)cc5)CC4)ncnc32)c(C)c1 -13%
Cc1cccc(N=Nc2c(O)[nH]c3ccc(F)cc23)c1 2.5%
Cc1ccc(C)c(N2CCN(C(=O)CCCCn3c(=O)[nH]c4ccccc4c3=O)CC2)c1 -2%
CC(C)CNC(=S)NNC(=O)c1nn(C)cc1Cl -14%
CCOC(=O)N1CCN(C(=O)c2ccc3c(c2)N(Cc2ccc(C)cc2)CCS3)CC1 -13%
Cc1ccc(C)c(N2CCN(S(=O)(=O)c3ccc4c(c3)oc(=O)n4C)CC2)c1 -27.5%
COc1ccc(-n2c(C)cc(C(=O)CSc3nnc(-c4cccs4)o3)c2C)cc1 -7%
Cn1c(CN2CCOCC2)nc2cc(NC(=O)c3ccc(Cl)cc3)ccc21 -9%
Cc1ccc2c(c1)N(S(=O)(=O)c1cc(-c3cc(C)no3)ccc1C)CCO2 -4%
Cc1ccc(N2C(=O)S/C(=C/c3cn(C)c4ccccc34)C2=O)cc1 -10%
CCCCn1ccnc1C(=O)c1cccc(S(=O)(=O)N2c3ccccc3CC2C)c1 (configuration not stated) -3%
CCN(CC)S(=O)(=O)c1ccc(N(C)Cc2ccc(C(F)(F)F)cc2)nc1 -9%
O=C(COc1ccccc1)NCc1ccc2c(c1)OCO2 -4.5%
Cc1ccc(C(=O)O)cc1-c1ccc(/C=C2\SC(=O)N(CC(=O)Nc3ccc4c(c3)OCO4)C2=O)o1 -5.5%
COc1ccc(CN(C)C(=O)CC(c2ccccc2)c2ccccc2)cc1 -8.5%
CC(=O)c1cc(CN2CCC(C(=O)Nc3cccc(-c4cscn4)c3)CC2)cs1 -16.5%
O=C1NC(=O)C2C1C(c1ccc([N+](=O)[O-])cc1)=NN2Cc1ccccc1 (configuration not stated) -32%
